ChEMBL document CHEMBL1124262, “Cardiotonic agents. Synthesis and inotropic activity of a series of isoquinolin-3-ol derivatives” (J Med Chem, 1988)

Tests used:
[1] = test system: Canis familiaris; test: Percent change in heart rate (HR) in anesthetized open chest dogs after a iv dose of 8.75 mg/kg; type: functional, Canis lupus familiaris
How it was run: (§1)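 Anesthetized open-chest dogs, one drug per animal. Compound is in DMF diluted to 10% in saline, or given as the HCl salt in saline. It is infused into the femoral vein by pump at 0.58-2.2 mL/min in 3-4 stepwise cumulative doses, each over 5 min after the prior peak. Readings are CF by right-ventricle strain gauge, dP/dtmax by Millar LV catheter, HR by cardiotachometer and MAP from femoral artery, as % change from predrug control.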

[2] = test system: Canis familiaris; test: Percent change in left ventricular pressure (dP/dtmax) in anesthetized dog after iv administration at 8.75 mg/kg; type: functional, Canis lupus familiaris, Heart left ventricle; how it was run: as §1
[3] = test system: Canis familiaris; test: Percent change in mean arterial blood pressure (MAP) in anesthetized open chest dogs iv administration at 8.75 mg/kg; type: functional, Canis lupus familiaris; how it was run: as §1
[4] = test system: Canis familiaris; test: Percent increase in contractile force (CF) in anesthetized open-chest dogs iv administration of 8.75 mg/kg; type: functional, Canis lupus familiaris
How it was run: (§2)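 Anesthetized open-chest dogs. After a right thoracotomy, contractile force was recorded by a Walton Brodie strain gauge sutured to the right ventricle at 100 g baseline tension. Compound was given iv by infusion pump into a femoral vein, one drug per animal, in three to four stepwise increasing doses. Each dose ran over 5 min, starting once the previous dose's effect peaked. Values are % increase over predrug control vs cumulative mg/kg dose.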

[5] = test system: Canis familiaris; test: Percent change in heart rate (HR) in anesthetized open chest dogs after a iv dose of 0.925 mg/kg; type: functional, Canis lupus familiaris; how it was run: as §1
[6] = test system: Canis familiaris; test: 50% increase in contractile force in one to three anesthetized dogs administered intravenously; type: functional; conditions: Canis lupus familiaris, iv
How it was run: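 Anesthetized dogs (one to three). Compound is infused iv in three to four stepwise increasing doses, each over 5 min once the previous effect has peaked. Contractile force is recorded with a Walton Brodie strain gauge on the right ventricle. The dose (μg/kg) giving a 50% rise over control CF is read from the dose-response curve, graphically (n < 3) or by linear regression (n ≥ 3).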

[7] = test system: Canis familiaris; test: Percent increase in contractile force (CF) in anesthetized open-chest dogs iv administration of 0.925 mg/kg; type: functional, Canis lupus familiaris; how it was run: as §2
[8] = test system: Canis familiaris; test: Percent change in mean arterial blood pressure (MAP) in anesthetized open chest dogs iv administration at 0.9250 mg/kg; type: functional, Canis lupus familiaris; conditions: dose 0.925 mg/kg; how it was run: as §1
[9] = test system: Canis familiaris; test: Percent change in left ventricular pressure (dP/dtmax) in anesthetized dog after iv administration at 0.925 mg/kg; type: functional, Canis lupus familiaris, Heart left ventricle; how it was run: as §1
[10] = target: Phosphodiesterase 3 (Homo sapiens, UniProt Q14432+Q13370); test: Inhibition of phosphodiesterase fraction III in anesthetized open chest dogs; type: functional, Canis lupus familiaris; conditions: target entry is the homologue from another species
How it was run: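 Enzyme is dog heart PDE-III, the third DEAE-cellulose fraction eluted at 800 mM sodium acetate. Compounds are tested at 0.01–1000 μM with 0.25 μM cAMP containing [³H]cAMP, in 0.05 M Tris-HCl pH 7.4 with 5 mM MgCl2. The reaction is stopped by heat, then snake venom converts product to adenosine. [³H]adenosine is counted by scintillation after Dowex separation. IC50 comes from ≥2 determinations, each in duplicate.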

[11] = test system: Canis familiaris; test: Change in heart rate of anaesthetized, open chest dogs following 0.875 mg/kg i.v. administration.; type: functional, Canis lupus familiaris; conditions: route intravenous; how it was run: as §1
[12] = test system: Canis familiaris; test: Percent change in heart rate (HR) in anesthetized open chest dogs after a iv dose of 10 mg/kg; type: functional, Canis lupus familiaris; how it was run: as §1
[13] = test system: Canis familiaris; test: Percent change in left ventricular pressure (dP/dtmax) in anesthetized dog after iv administration at 10 mg/kg; type: functional, Canis lupus familiaris, Heart left ventricle; how it was run: as §1
[14] = test system: Canis familiaris; test: Percent increase in contractile force (CF) in anesthetized open-chest dogs id administration of 10 mg/kg; type: functional, Canis lupus familiaris; conditions: route intraduodenal
How it was run: (§3)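 Anesthetized open-chest dogs. A 10-mL bolus is injected into the duodenum through a catheter placed 2 cm distal to the pylorus. Contractile force is measured with a Walton Brodie strain gauge sutured to the right ventricle, at a baseline tension of 100 g, and monitored continuously. Results are given as % increase from predrug control against cumulative dose.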

[15] = test system: Canis familiaris; test: Change in heart contractile force of anaesthetized, open chest dogs following 0.875 mg/kg i.v. administration.; type: functional, Canis lupus familiaris; conditions: route intravenous; how it was run: as §1
[16] = test system: Canis familiaris; test: Percent change in mean arterial blood pressure (MAP) in anesthetized open chest dogs iv administration at 10 mg/kg; type: functional, Canis lupus familiaris; how it was run: as §1
[17] = test system: Canis familiaris; test: Percent change in mean arterial blood pressure (MAP) in anesthetized open chest dogs iv administration at 0.8750 mg/kg; type: functional, Canis lupus familiaris; conditions: dose 0.875 mg/kg; how it was run: as §1
[18] = test system: Canis familiaris; test: Change in left ventricular pressure of anaesthetized, open chest dogs following 0.875 mg/kg i.v. administration.; type: functional, Canis lupus familiaris, Heart left ventricle; conditions: route intravenous; how it was run: as §1
[19] = test system: Canis familiaris; test: Percent change in heart rate (HR) in anesthetized open chest dogs after a iv dose of 1 mg/kg; type: functional, Canis lupus familiaris; how it was run: as §1
[20] = test system: Canis familiaris; test: Percent change in mean arterial blood pressure (MAP) in anesthetized open chest dogs iv administration at 1 mg/kg; type: functional, Canis lupus familiaris; how it was run: as §1
[21] = test system: Canis familiaris; test: Contractile force in anesthetized open chest dogs id administration 1.00 mg/kg; type: functional, Canis lupus familiaris; conditions: route intraduodenal; how it was run: as §3
[22] = test system: Canis familiaris; test: Percent increase in left ventricular pressure (dP/dtmax) of anesthetized dog after id administration at 1 mg/kg; type: functional, Canis lupus familiaris, Heart left ventricle; conditions: route intraduodenal
How it was run: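 Anesthetized open-chest dogs. Left ventricular pressure was measured by Millar catheter and dP/dtmax derived. Compound was given as a 10-mL bolus into the duodenum through a catheter placed 2 cm distal to the pylorus via flank incision. Dissolved in DMF diluted to 10% in saline, or as HCl salt in saline. Response is % change over predrug control, monitored continuously.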

[23] = test system: Canis familiaris; test: Percent change in mean arterial blood pressure (MAP) in anesthetized open chest dogs iv administration at 0.875 mg/kg; type: functional, Canis lupus familiaris; how it was run: as §1
[24] = test system: Canis familiaris; test: Percent change in heart rate (HR) in anesthetized open chest dogs after a iv dose of 0.875 mg/kg; type: functional, Canis lupus familiaris; how it was run: as §1
[25] = test system: Canis familiaris; test: (§4) Percent change in heart rate (HR) in anesthetized open chest dogs after a iv dose of 0.1 mg/kg; type: functional, Canis lupus familiaris; how it was run: as §1
[26] = test system: Canis familiaris; test: as §4; type: functional, Canis lupus familiaris; how it was run: as §1; remark: listed apart in the source
[27] = test system: Canis familiaris; test: Percent increase in contractile force (CF) in anesthetized open-chest dogs id administration of 0.100 mg/kg; type: functional, Canis lupus familiaris; conditions: dose 0.1 mg/kg; route intraduodenal; how it was run: as §3
[28] = test system: Canis familiaris; test: Percent increase in contractile force (CF) in anesthetized open-chest dogs iv administration of 0.100 mg/kg; type: functional, Canis lupus familiaris; conditions: dose 0.1 mg/kg; how it was run: as §1
[29] = test system: Canis familiaris; test: (§5) Percent change in mean arterial blood pressure (MAP) in anesthetized open chest dogs iv administration at 0.1 mg/kg; type: functional, Canis lupus familiaris; how it was run: as §1
[30] = test system: Canis familiaris; test: as §5; type: functional, Canis lupus familiaris; how it was run: as §1; remark: listed apart in the source
[31] = test system: Canis familiaris; test: Percent change in left ventricular pressure (dP/dtmax) in anesthetized dog after iv administration at 0.1 mg/kg; type: functional, Canis lupus familiaris, Heart left ventricle; how it was run: as §1
[32] = test system: Canis familiaris; test: Percent change in heart rate (HR) in anesthetized open chest dogs after a iv dose of 3.75 mg/kg; type: functional, Canis lupus familiaris; how it was run: as §1
[33] = test system: Canis familiaris; test: Percent change in left ventricular pressure (dP/dtmax) in anesthetized dog after iv administration at 3.75 mg/kg; type: functional, Canis lupus familiaris, Heart left ventricle; how it was run: as §1
[34] = test system: Canis familiaris; test: Percent increase in contractile force (CF) in anesthetized open-chest dogs iv administration of 3.75 mg/kg; type: functional, Canis lupus familiaris; how it was run: as §2
[35] = test system: Canis familiaris; test: Percent change in mean arterial blood pressure (MAP) in anesthetized open chest dogs iv administration at 3.75 mg/kg; type: functional, Canis lupus familiaris; how it was run: as §1
[36] = test system: Canis familiaris; test: Percent increase in contractile force (CF) in anesthetized open-chest dogs id administration of 1 mg/kg; type: functional, Canis lupus familiaris; conditions: route intraduodenal; how it was run: as §3
[37] = test system: Canis familiaris; test: Percent increase in contractile force (CF) in anesthetized open-chest dogs iv administration of 0.1 mg/kg; type: functional, Canis lupus familiaris; how it was run: as §1
[38] = test system: Canis familiaris; test: Percent change in heart rate (HR) in anesthetized open chest dogs after a iv dose of 0.375 mg/kg; type: functional, Canis lupus familiaris; how it was run: as §1
[39] = test system: Canis familiaris; test: Percent increase in contractile force (CF) in anesthetized open-chest dogs iv administration of 0.375 mg/kg; type: functional, Canis lupus familiaris; how it was run: as §2
[40] = test system: Canis familiaris; test: Percent change in mean arterial blood pressure (MAP) in anesthetized open chest dogs iv administration at 0.375 mg/kg; type: functional, Canis lupus familiaris; how it was run: as §1
[41] = test system: Canis familiaris; test: Percent change in left ventricular pressure (dP/dtmax) in anesthetized dog after iv administration at 0.375 mg/kg; type: functional, Canis lupus familiaris, Heart left ventricle; how it was run: as §1

COc1ccc2cc(O)ncc2c1OC
Change [1]: 13% | Increase [2]: 34% | Change [3]: -7% | Increase [4]: 60%

COc1ccc2c(C)nc(O)cc2c1
Change [5]: 8% | ED50 [6]: 0.6 mg/kg | Increase [7]: 65% | Change [8]: 0% | Increase [9]: 56% | IC50 [10]: 160 µM

COC(=O)CCc1c(O)nc(C)c2cc(OC)c(OC)cc12
Change [11]: 34% | Change [12]: 12% | Increase [13]: 52% | ED50 [6]: 0.165 mg/kg | Increase [14]: 105% | Increase [15]: 140% | Change [16]: -11% | Change [17]: -12% | Increase [18]: 78% | IC50 [10]: 35 µM

CCCc1c(O)nc(C)c2cc(OC)c(OC)cc12
Change [11]: 22% | Change [19]: 5% | ED50 [6]: 0.125 mg/kg | Increase [15]: 108% | Change [20]: 3% | Change [17]: 4% | Increase [21]: 20% | Increase [22]: 20% | Increase [18]: 55% | IC50 [10]: 5 µM

COc1cc(OC)c2c(C)nc(O)cc2c1
ED50 [6]: 0.375 mg/kg | Increase [15]: 91% | Change [23]: -18% | Increase [18]: 62% | Change [24]: 13% | IC50 [10]: 80 µM

Cc1[nH]c(=O)c(C#N)cc1-c1ccncc1 [MILRINONE]
Change [25]: 15% | Change [26]: 14% | Increase [27]: 85% | Increase [28]: 105% | Change [29]: -13% | Change [30]: -3% | Increase [22]: 36% | Increase [31]: 76%

Cc1nc(O)cc2cc3c(cc12)OCO3
Change [32]: 13% | Increase [33]: 32% | Increase [34]: 82% | Change [35]: -10%

COc1cc2c(C)nc(O)c(C)c2cc1OC
Change [25]: 15% | Change [19]: 8% | ED50 [6]: 0.04 mg/kg | Increase [36]: 64% | Increase [37]: 80% | Change [20]: -6% | Change [30]: -4% | Increase [22]: 30% | Increase [31]: 48% | IC50 [10]: 10 µM

COc1cc2c(C)nc(OC(C)=O)c(Br)c2cc1OC
Change [38]: 15% | Increase [39]: 117% | Change [40]: -33% | Increase [41]: 60%
